Measurements: ChEMBL document CHEMBL1154598, “7-Hydroxy-benzopyran-4-one derivatives: a novel pharmacophore of peroxisome proliferator-activated receptor alpha and -gamma (PPARalpha and gamma) dual agonists” (J Med Chem, 2009)

Key:
[1] = Cytotoxicity against HEK293 cells assessed as viable cells at 0.1 uM after 48 hrs by aqueous one solution cell proliferation assay relative to control; assay type: cell-based; details: human, read-out: Activity
Outline: (§1)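 HEK293 cells were seeded overnight, then exposed to 0–100 μM compound for 48 h at 37 °C in 5% CO₂. MTS reagent was added for a further 2 h and absorbance read at 490 nm. Viability is given as % relative to DMSO vehicle control. Two experiments, each in quadruplicate.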

HEK293 = experiment: Cytotoxicity against HEK293 cells assessed as decrease in viable cells at 50 uM after 48 hrs by aqueous one solution cell proliferation assay relative to control; assay type: cell-based; details: human, hek293, 48 h; outline: as §1
[2] = molecular target: T1, Peroxisome proliferator-activated receptor gamma (Homo sapiens) (UniProt P37231); experiment: Agonist activity at human PPARgamma expressed in HEK293 cells co-transfected with PPRE assessed as beta-galactosidase signal at 25 uM after 48 hrs by reporter gene assay relative to control; assay type: functional, cell-based
T1 sequence (whole entry): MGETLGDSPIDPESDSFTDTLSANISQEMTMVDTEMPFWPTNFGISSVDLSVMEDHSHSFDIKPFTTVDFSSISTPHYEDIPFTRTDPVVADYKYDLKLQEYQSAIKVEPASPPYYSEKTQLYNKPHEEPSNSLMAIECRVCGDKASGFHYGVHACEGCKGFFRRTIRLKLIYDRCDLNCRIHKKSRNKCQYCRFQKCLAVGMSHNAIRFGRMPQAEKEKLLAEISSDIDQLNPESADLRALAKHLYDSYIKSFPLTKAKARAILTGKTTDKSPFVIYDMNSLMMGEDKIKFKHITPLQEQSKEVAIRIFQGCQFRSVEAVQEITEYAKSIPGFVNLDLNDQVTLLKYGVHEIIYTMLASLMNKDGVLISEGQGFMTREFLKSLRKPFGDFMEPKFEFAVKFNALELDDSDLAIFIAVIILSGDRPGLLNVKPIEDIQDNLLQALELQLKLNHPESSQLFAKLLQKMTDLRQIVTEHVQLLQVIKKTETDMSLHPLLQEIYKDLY
Outline: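 HEK293 cells were transfected with FuGENE 6 using a PPRE-luciferase reporter, pSG5-hPPARγ1 and a β-galactosidase control plasmid. After 24 h they were replated at 5 × 10⁴ cells/well, attached overnight, then treated for 48 h with 0.1% DMSO as vehicle. Luciferase was read, normalized to the β-gal signal and reported as fold activation over vehicle. Mean of two experiments in triplicate.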

[3] = molecular target: T2, Peroxisome proliferator-activated receptor alpha (Homo sapiens) (UniProt Q07869); experiment: Agonist activity at human PPARalpha expressed in HEK293 cells co-transfected with PPRE assessed as beta-galactosidase signal at 25 uM after 48 hrs by reporter gene assay relative to control; assay type: functional, cell-based
T2 sequence (whole entry): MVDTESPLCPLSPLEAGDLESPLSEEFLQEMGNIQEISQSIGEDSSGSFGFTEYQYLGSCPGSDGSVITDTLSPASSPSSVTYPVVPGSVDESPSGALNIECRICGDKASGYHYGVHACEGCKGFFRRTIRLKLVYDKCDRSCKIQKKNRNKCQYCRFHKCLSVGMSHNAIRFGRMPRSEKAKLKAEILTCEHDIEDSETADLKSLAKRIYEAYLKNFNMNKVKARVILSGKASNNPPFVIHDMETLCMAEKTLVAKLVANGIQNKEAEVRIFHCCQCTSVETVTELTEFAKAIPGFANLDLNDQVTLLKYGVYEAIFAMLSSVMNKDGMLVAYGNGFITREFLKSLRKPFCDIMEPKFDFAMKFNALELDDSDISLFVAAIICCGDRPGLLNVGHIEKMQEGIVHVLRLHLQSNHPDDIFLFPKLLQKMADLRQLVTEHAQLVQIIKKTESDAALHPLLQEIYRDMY
Outline: (§2)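 Human PPARα transactivation in HEK293 cells grown in DMEM/F-12 with 10% heat-inactivated FBS. Cells were transfected with FuGENE 6 using a PPRE-luciferase reporter, pBI-G-hPPARα and a β-galactosidase control plasmid. After 24 h they were replated at 5 × 10⁴ cells/well, attached overnight, then dosed for 48 h with 0.1% DMSO as vehicle. Luciferase was normalized to β-gal and expressed as fold over vehicle. Two experiments, each in triplicate.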

[4] = molecular target: T2, Peroxisome proliferator-activated receptor alpha (Homo sapiens); experiment: Agonist activity at human PPARalpha expressed in HEK293 cells co-transfected with PPRE assessed as beta-galactosidase signal at 40 uM after 48 hrs by reporter gene assay relative to control; assay type: functional, cell-based; outline: as §2
[5] = molecular target: T3, Peroxisome proliferator-activated receptor gamma (Homo sapiens, UniProt P37231); experiment: Agonist activity at human PPARgamma assessed as luciferase activity by transactivation assay; assay type: functional
T3 sequence (P37231 whole entry): T1 sequence (whole entry)
Outline: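 Transiently transfected HEK293 (PPRE-luciferase reporter plus pSG5-hPPARγ1 and β-gal control), compound exposure 48 h. EC50 is the ligand concentration giving half-maximal fold induction of β-gal-normalized luciferase, fitted by nonlinear regression. Means of three experiments.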

[6] = molecular target: T4, Peroxisome proliferator-activated receptor alpha (Homo sapiens, UniProt Q07869); experiment: Agonist activity at human PPARalpha assessed as luciferase activity by transactivation assay; assay type: functional
T4 sequence (Q07869 whole entry): T2 sequence (whole entry)

[7] = Cytotoxicity against HEK293 cells assessed as viable cells at 10 uM after 48 hrs by aqueous one solution cell proliferation assay relative to control; assay type: cell-based; details: human, read-out: Activity; outline: as §1
[8] = Cytotoxicity against HEK293 cells assessed as viable cells at 100 uM after 48 hrs by aqueous one solution cell proliferation assay relative to control; assay type: cell-based; details: human, read-out: Activity; outline: as §1
[9] = Cytotoxicity against HEK293 cells assessed as viable cells at 50 uM after 48 hrs by aqueous one solution cell proliferation assay relative to control; assay type: cell-based; details: human, read-out: Activity; outline: as §1
[10] = molecular target: T1, Peroxisome proliferator-activated receptor gamma (Homo sapiens); experiment: Agonist activity at PPARgamma expressed in mouse RAW264.7 cells assessed as beta-galactosidase signal at 10 uM by reporter gene assay relative to control; assay type: functional, cell-based

| Compound | fold change (FC) [2] | fold change (FC) [3] | fold change (FC) [4] | also measured |
| --- | --- | --- | --- | --- |
| CC(C)OC(=O)C(C)(C)Oc1ccc(C(=O)c2ccc(Cl)cc2)cc1 [FENOFIBRATE] | – | – | – | viability at 48 h, 0.1 µM [1]: > 90%; Activity (HEK293): 38% |
| O=C1C[C@@H](c2ccc(O)cc2)Oc2cc(O)cc(O)c21 | 1.7 | 1.2 | 1.7 | – |
| O=c1cc(-c2ccc(O)cc2)oc2ccc(O)cc12 | 5 | 2.6 | 3.5 | – |
| O=c1c(-c2ccc3c(c2)OCO3)coc2cc(O)ccc12 [PSEUDOBAPTOGENIN] | 38.5 | 5.6 | 11.7 | EC50 [5]: 26.9 µM; EC50 [6]: 8.9 µM; viability at 48 h, 10 µM [7]: > 90%; viability at 48 h, 100 µM [8]: > 60%; viability at 48 h, 50 µM [9]: > 67% |
| CN(CCOc1ccc(CC2SC(=O)NC2=O)cc1)c1ccccn1 (stereo not drawn) [ROSIGLITAZONE] | – | – | – | viability at 48 h, 100 µM [8]: 46% |
| O=c1c(-c2ccc(O)cc2)coc2cc(O)c(O)cc12 | 4.4 | 1.8 | 4 | – |
| O=c1cc(-c2cccc(O)c2)oc2cc(O)ccc12 | 6.3 | 8.2 | 14.8 | – |
| COc1ccc(-c2cc(=O)c3c(O)cc(O)cc3o2)cc1O | 7.3 | 2.8 | 3.8 | – |
| COc1ccc(-c2cc(=O)c3c(O)cc(O)cc3o2)cc1 | 7.7 | 2.3 | 5.2 | – |
| CN(CCOc1ccc(C[C@H](Nc2ccccc2C(=O)c2ccccc2)C(=O)O)cc1)c1ccccn1 | – | – | – | viability at 48 h, 100 µM [8]: 33% |
| O=c1cc(-c2ccccc2O)oc2cc(O)ccc12 | 6.8 | 3.6 | 4.9 | – |
| COc1ccc([C@@H]2CC(=O)c3c(O)cc(O)cc3O2)cc1O | 3.8 | 1.9 | 2 | – |
| O=c1c(-c2ccc3c(c2)OCCO3)coc2cc(OC3CCCCO3)ccc12 (stereo not drawn) | 2 | 2.5 | 3.3 | – |
| O=c1c(-c2ccc(F)cc2)coc2cc(O)ccc12 | 148 | 8.6 | 28.7 | EC50 [5]: 15.4 µM; EC50 [6]: 33.1 µM; viability at 48 h, 50 µM [9]: > 67% |
| COc1cc(-c2cc(=O)c3c(O)cc(O)cc3o2)ccc1O | 2.2 | 1.1 | 1.3 | – |
| O=c1cc(-c2ccc(O)cc2)oc2cccc(O)c12 | 8.9 | 2.4 | 3.7 | – |
| COc1cc(OC)cc(-c2coc3cc(O)ccc3c2=O)c1 | 116 | 4.8 | 25.3 | EC50 [5]: 18.9 µM; EC50 [6]: 24.6 µM; viability at 48 h, 10 µM [7]: > 80%; viability at 48 h, 50 µM [9]: > 67% |
| O=c1cc(-c2ccccc2)oc2cc(O)cc(O)c12 | 4 | 3.4 | 5.3 | fold change (FC) [10]: 5.6 |
| COc1ccc2c(=O)c(-c3ccc4c(c3)OCO4)coc2c1 | 25.2 | 2.2 | 2.4 | – |
| O=c1c(-c2ccc(O)cc2)coc2cc(O)ccc12 | 9.6 | 6.2 | 13.4 | – |
| COc1ccc(-c2coc3cc(O)ccc3c2=O)cc1 | 12.8 | 7.5 | 7.8 | – |
| O=c1cc(-c2ccc(O)cc2)oc2cc(O)ccc12 | 5 | 1.5 | 2.6 | – |
| COc1cccc(-c2coc3cc(O)ccc3c2=O)c1 | 57.5 | 16.5 | 43 | EC50 [5]: 22.3 µM; EC50 [6]: 23.1 µM; viability at 48 h, 10 µM [7]: > 90%; viability at 48 h, 100 µM [8]: > 60%; viability at 48 h, 50 µM [9]: > 67% |
| O=c1cc(-c2ccc(O)cc2)oc2cc(O)cc(O)c12 | 5.4 | 2 | 2.3 | fold change (FC) [10]: 8.13 |
| O=c1cc(-c2ccc(O)c(O)c2)oc2ccccc12 | 5 | 2.8 | 7.7 | – |
| O=c1c(O)c(-c2ccc(O)cc2)oc2cc(O)cc(O)c12 | 3.5 | 1.8 | 2.6 | fold change (FC) [10]: 7.6 |
